Test results from ChEMBL document CHEMBL3608263, “Identification and optimisation of 4,5-dihydrobenzo[1,2-d:3,4-d]bisthiazole and 4,5-dihydrothiazolo[4,5-h]quinazoline series of selective phosphatidylinositol-3 kinase alpha inhibitors” (Bioorg Med Chem Lett, 2015).
In brackets after ≈: the same amount, converted by molar mass.

Experiments:
Rattus norvegicus [1] = assay: Dose normalized AUC in Sprague-Dawley rat at 1 mg/kg, iv; format: ADME, organism-based; details: in vivo
Procedure, shortened: (§1)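 Female Sprague-Dawley rats, conscious, permanently cannulated, with free access to food. Dosed 1.0 mg kg-1 intravenously and 3.0 mg kg-1 orally. Blood levels sampled from 5 minutes to 48 h post dose.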

[2] = Volume of distribution at steady state in Sprague-Dawley rat at 1 mg/kg, iv and 3 mg/kg, po; format: ADME, organism-based; details: in vivo, read-out: Vdss; procedure, shortened: as §1
[3] = Oral bioavailability in Sprague-Dawley rat at 3 mg/kg; format: ADME, organism-based; details: in vivo; procedure, shortened: as §1
Rattus norvegicus [4] = assay: Dose normalized AUC in Sprague-Dawley rat at 3 mg/kg, po; format: ADME, organism-based; details: in vivo; procedure, shortened: as §1
[5] = Permeability across apical to basolateral side in human Caco2 cells; format: ADME, cell-based; details: Caco-2, read-out: permeability
[6] = Permeability across basolateral to apical side in human Caco2 cells; format: ADME, cell-based; details: Caco-2, read-out: permeability
[7] = Solubility of the compound at pH 6.8 by high throughput equilibrium method; format: physicochemical; details: buffer
[8] = Plasma concentration in athymic nude mouse xenografted with Rat1-myr-p110alpha tumor at 50 mg/kg, po measured up to 8 hrs; format: ADME, organism-based
Procedure, shortened: (§2)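 Female athymic mice bearing subcutaneous Rat1-myr-p110α xenografts were given one oral dose of 50 mg kg-1, as suspension or solution. At set time points, groups of n = 4 were sacrificed. Tumors were flash-frozen, pulverized and analysed by Western blot for Ser473 p-Akt. Compound was quantified in plasma in parallel.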

Plasma = assay: Drug uptake in plasma of athymic nude mouse xenografted with Rat1-myr-p110alpha tumor at 50 mg/kg, po measured at 8 hrs; format: ADME, organism-based; details: in vivo; procedure, shortened: as §2
[9] = Plasma concentration in athymic nude mouse xenografted with Rat1-myr-p110alpha tumor at 50 mg/kg, po measured after 16 hrs; format: ADME, organism-based; procedure, shortened: as §2

| Structure (SMILES) | AUC/dose (Rattus norvegicus [1]) | Vd [2] | bioavailability [3] | AUC/dose (Rattus norvegicus [4]) | Papp A→B [5] | Papp B→A [6] | solubility thermodynamic [7] | also measured |
| --- | --- | --- | --- | --- | --- | --- | --- | --- |
| Cc1nc(NC(=O)N2CCC[C@H]2C(N)=O)sc1-c1ccnc(C(C)(C)C)n1 | 1128 nmol·h/L | 1.3 L/kg | 18% | 199 nmol·h/L | – | – | – | – |
| Cc1nc(NC(=O)N2CCC[C@H]2C(N)=O)sc1-c1csc(C(C)(C)C)n1 | 561 nmol·h/L | 2 L/kg | 2% | 70 nmol·h/L | 12.3 ×10⁻⁶ cm/s | 15.6 ×10⁻⁶ cm/s | – | – |
| NC(=O)[C@@H]1CCCN1C(=O)Nc1nc2c(s1)-c1nc(CC3CC3)sc1CC2 | – | – | – | – | – | – | 55 µM (≈ 22.2 µg/mL) | – |
| CC(C)(C)c1ncc2c(n1)-c1sc(NC(=O)N3CCC[C@@]3(C)C(N)=O)nc1CC2 | – | – | – | – | 3.4 ×10⁻⁶ cm/s | 25.5 ×10⁻⁶ cm/s | 60 µM (≈ 24.9 µg/mL) | – |
| CC(C)(C)c1ncc2c(n1)-c1sc(NC(=O)N3CC[C@@H]4C[C@@]43C(N)=O)nc1CC2 | 16472 nmol·h/L | 0.6 L/kg | 83% | 13599 nmol·h/L | – | – | 51 µM (≈ 21 µg/mL) | Drug uptake (Plasma): Active; concentration at 16 h [9]: 1000 nM |
| CN(C)C[C@@]1(C(N)=O)CCCN1C(=O)Nc1nc2c(s1)-c1nc(C(C)(C)C)ncc1CC2 | 1444 nmol·h/L | 3.2 L/kg | 77% | 1116 nmol·h/L | 5.2 ×10⁻⁶ cm/s | 15.8 ×10⁻⁶ cm/s | > 1000 µM | – |
| CN(C)[C@@H]1C[C@@H](C(N)=O)N(C(=O)Nc2nc3c(s2)-c2nc(C(C)(C)C)ncc2CC3)C1 | – | – | – | – | – | – | 500 µM (≈ 222 µg/mL) | – |
| Cc1nc(NC(=O)N2CCC[C@H]2C(N)=O)sc1-c1ccnc(C(C)(C)C(F)(F)F)c1 [ALPELISIB] | – | – | – | – | 3.8 ×10⁻⁶ cm/s | 18.3 ×10⁻⁶ cm/s | – | – |

Further lines, with some results ahead:

| AUC/dose (Rattus norvegicus [1]) | Vd [2] | bioavailability [3] | AUC/dose (Rattus norvegicus [4]) | Papp A→B [5] | Papp B→A [6] | solubility thermodynamic [7] | Structure (SMILES) | also measured |
| --- | --- | --- | --- | --- | --- | --- | --- | --- |
| 4132 nmol·h/L | 0.4 L/kg | 39% | 1585 nmol·h/L | – | – | 65 µM (≈ 26.4 µg/mL) | CC(C)(C)c1nc2c(s1)CCc1nc(NC(=O)N3CCC[C@H]3C(N)=O)sc1-2 | – |
| – | – | – | – | 12.1 ×10⁻⁶ cm/s | 15.6 ×10⁻⁶ cm/s | 310 µM (≈ 130 µg/mL) | CC(C)(C)c1nc2c(s1)CCc1nc(NC(=O)N3CCC[C@@]3(C)C(N)=O)sc1-2 | – |
| – | – | – | – | – | – | 351 µM (≈ 147 µg/mL) | CC(C)(C)c1nc2c(s1)CCc1nc(NC(=O)N3CC[C@@H]4C[C@@]43C(N)=O)sc1-2 | – |
| – | – | – | – | – | – | < 4 µM | C[C@H]1CCN(C(=O)Nc2nc3c(s2)-c2nc(C(C)(C)C)sc2CC3)[C@@H]1C(N)=O | – |
| – | – | – | – | – | – | 9 µM (≈ 3.78 µg/mL) | C[C@@H]1CCN(C(=O)Nc2nc3c(s2)-c2nc(C(C)(C)C)sc2CC3)[C@@H]1C(N)=O | – |
| – | – | – | – | – | – | 14 µM (≈ 6.63 µg/mL) | C[C@@H]1CCN(C(=O)Nc2nc3c(s2)-c2nc(C(C)(C)C(F)(F)F)sc2CC3)[C@@H]1C(N)=O | concentration at 8 h [8]: > 1000 nM |
| 956 nmol·h/L | 24 L/kg | 56% | 531 nmol·h/L | 0.76 ×10⁻⁶ cm/s | 6.87 ×10⁻⁶ cm/s | – | CN(C)C[C@@H]1CCN(C(=O)Nc2nc3c(s2)-c2nc(C(C)(C)C)sc2CC3)[C@@H]1C(N)=O | – |
| – | – | – | – | – | – | 125 µM (≈ 50.1 µg/mL) | CC(C)(C)c1ncc2c(n1)-c1sc(NC(=O)N3CCC[C@H]3C(N)=O)nc1CC2 | – |
| 5241 nmol·h/L | 0.5 L/kg | 36% | 1874 nmol·h/L | 3.4 ×10⁻⁶ cm/s | 21.7 ×10⁻⁶ cm/s | 71 µM (≈ 29.4 µg/mL) | C[C@@H]1CCN(C(=O)Nc2nc3c(s2)-c2nc(C(C)(C)C)ncc2CC3)[C@@H]1C(N)=O | – |
| – | – | – | – | – | – | 9 µM (≈ 4.22 µg/mL) | C[C@@H]1CCN(C(=O)Nc2nc3c(s2)-c2nc(C(C)(C)C(F)(F)F)ncc2CC3)[C@@H]1C(N)=O | – |
| – | – | – | – | – | – | 276 µM (≈ 126 µg/mL) | CN(C)C[C@@H]1CCN(C(=O)Nc2nc3c(s2)-c2nc(C(C)(C)C)ncc2CC3)[C@@H]1C(N)=O | – |
